{"source": "ChEMBL document CHEMBL4130509", "about": "“Sesquiterpenes from the Endophyte Glomerella cingulata” (J Nat Prod, 2017)", "key": {"Bel-7402": {"system": "Bel-7402", "test": "Cytotoxicity against human Bel7402 cells by MTT assay", "format": "functional, cell-based"}, "A2780": {"system": "A2780", "test": "Cytotoxicity against human A2780 cells by MTT assay", "format": "functional, cell-based"}, "HCT-116": {"system": "HCT-116", "test": "Cytotoxicity against human HCT116 cells by MTT assay", "format": "functional, cell-based"}, "Homo sapiens": {"species_on_record": "Homo sapiens", "test": "Cytotoxicity against human […] cells by MTT assay", "format": "functional, cell-based"}, "HCT-8": {"system": "HCT-8", "test": "Cytotoxicity against human HCT8 cells by MTT assay", "format": "functional, cell-based"}, "BV-2 [1]": {"system": "BV-2", "test": "Antiinflammatory activity against mouse BV2 cells assessed as inhibition of LPS-induced nitric oxide production at 1 uM after 24 hrs by griess assay relative to control", "format": "functional", "settings": "BV-2, 24 h", "how_it_was_run": "(§1)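 BV2 cells preincubated 24 h, then exposed to compounds and stimulated with LPS (E. coli 055:B5) for 24 h. Supernatant mixed with equal volume Griess reagent, 5 min at room temperature in the dark; absorbance read at 540 nm for NO. Curcumin as positive control.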"}, "A549": {"system": "A549", "test": "Cytotoxicity against human A549 cells by MTT assay", "format": "functional, cell-based"}, "BV-2 [2]": {"system": "BV-2", "test": "Antiinflammatory activity against mouse BV2 cells assessed as inhibition of LPS-induced nitric oxide production after 24 hrs by griess assay", "format": "functional, cell-based", "settings": "BV-2, 24 h", "how_it_was_run": "as §1"}}, "note": "Calls of active or inactive are those of the source. No cut-off for these calls is given here.", "data": [{"smiles": "CO[C@]12C=C3C(=O)C=C[C@H](C)[C@@]3(C)CC1=C(C)C(=O)O2", "values": [{"measurement": "Activity", "setting": "Bel-7402", "result": "inactive"}, {"measurement": "Activity", "setting": "A2780", "result": "inactive"}, {"measurement": "Activity", "setting": "HCT-116", "result": "inactive"}, {"measurement": "Activity", "setting": "Homo sapiens", "result": "inactive"}, {"measurement": "Activity", "setting": "HCT-8", "result": "inactive"}, {"measurement": "inhibition at 1 µM", "setting": "BV-2 [1]", "result": 36.1, "unit": "%"}, {"measurement": "Activity", "setting": "A549", "result": "inactive"}]}, {"smiles": "COc1cc(/C=C/C(=O)CC(=O)/C=C/c2ccc(O)c(OC)c2)ccc1O", "note": "[CURCUMIN]", "values": [{"measurement": "IC50", "setting": "BV-2 [2]", "result": 4, "unit": "µM"}]}, {"smiles": "C=C(C)[C@@H]1C[C@@]2(C)C(=CC1=O)[C@@H]1O[C@@H]1[C@H](O)[C@@H]2C", "values": [{"measurement": "Activity", "setting": "Bel-7402", "result": "inactive"}, {"measurement": "Activity", "setting": "A2780", "result": "inactive"}, {"measurement": "Activity", "setting": "HCT-116", "result": "inactive"}, {"measurement": "Activity", "setting": "Homo sapiens", "result": "inactive"}, {"measurement": "Activity", "setting": "HCT-8", "result": "inactive"}, {"measurement": "Activity", "setting": "A549", "result": "inactive"}]}, {"smiles": "CC(=O)O[C@H]1[C@H]2O[C@H]2C2=CC(=O)[C@]3(C[C@]2(C)[C@H]1C)O[C@]3(C)C=O", "values": [{"measurement": "Activity", "setting": "Bel-7402", "result": "inactive"}, {"measurement": "Activity", "setting": "A2780", "result": "inactive"}, {"measurement": "Activity", "setting": "HCT-116", "result": "inactive"}, {"measurement": "Activity", "setting": "Homo sapiens", "result": "inactive"}, {"measurement": "Activity", "setting": "HCT-8", "result": "inactive"}, {"measurement": "Activity", "setting": "A549", "result": "inactive"}]}, {"smiles": "COC(=O)[C@@H](C)c1cc2c(cc1O)C(=O)C=CC2(C)C", "values": [{"measurement": "Activity", "setting": "Bel-7402", "result": "inactive"}, {"measurement": "Activity", "setting": "A2780", "result": "inactive"}, {"measurement": "Activity", "setting": "HCT-116", "result": "inactive"}, {"measurement": "Activity", "setting": "Homo sapiens", "result": "inactive"}, {"measurement": "Activity", "setting": "HCT-8", "result": "inactive"}, {"measurement": "inhibition at 1 µM", "setting": "BV-2 [1]", "result": 50.6, "unit": "%"}, {"measurement": "Activity", "setting": "A549", "result": "inactive"}]}, {"smiles": "CO[C@@]12OC(=O)C(C)=C1C[C@@]1(C)[C@H](C(=O)C=C[C@@H]1C)[C@@H]2O", "values": [{"measurement": "Activity", "setting": "Bel-7402", "result": "inactive"}, {"measurement": "Activity", "setting": "A2780", "result": "inactive"}, {"measurement": "Activity", "setting": "HCT-116", "result": "inactive"}, {"measurement": "Activity", "setting": "Homo sapiens", "result": "inactive"}, {"measurement": "Activity", "setting": "HCT-8", "result": "inactive"}, {"measurement": "Activity", "setting": "A549", "result": "inactive"}]}, {"smiles": "COC(=O)[C@H]1CCC(=O)N1Cc1cc(OC)c2c(OC)cc3cc(OCc4ccccc4)ccc3c2c1", "values": [{"measurement": "Activity", "setting": "Bel-7402", "result": "inactive"}, {"measurement": "Activity", "setting": "A2780", "result": "inactive"}, {"measurement": "Activity", "setting": "HCT-116", "result": "inactive"}, {"measurement": "Activity", "setting": "Homo sapiens", "result": "inactive"}, {"measurement": "Activity", "setting": "HCT-8", "result": "inactive"}, {"measurement": "Activity", "setting": "A549", "result": "inactive"}]}, {"smiles": "CC1=C2C[C@@]3(C)C(=C[C@]2(O)OC1=O)C(=O)C=C[C@@H]3C", "values": [{"measurement": "Activity", "setting": "Bel-7402", "result": "inactive"}, {"measurement": "Activity", "setting": "A2780", "result": "inactive"}, {"measurement": "Activity", "setting": "HCT-116", "result": "inactive"}, {"measurement": "Activity", "setting": "Homo sapiens", "result": "inactive"}, {"measurement": "Activity", "setting": "HCT-8", "result": "inactive"}, {"measurement": "inhibition at 1 µM", "setting": "BV-2 [1]", "result": 29.4, "unit": "%"}, {"measurement": "Activity", "setting": "A549", "result": "inactive"}]}, {"smiles": "CC(=O)O[C@H]1[C@@H]2O[C@H]2[C@H]2C[C@@]3(O)OC[C@@]4(C)O[C@]43C[C@]2(C)[C@H]1C", "values": [{"measurement": "Activity", "setting": "Bel-7402", "result": "inactive"}, {"measurement": "Activity", "setting": "A2780", "result": "inactive"}, {"measurement": "Activity", "setting": "HCT-116", "result": "inactive"}, {"measurement": "Activity", "setting": "Homo sapiens", "result": "inactive"}, {"measurement": "Activity", "setting": "HCT-8", "result": "inactive"}, {"measurement": "Activity", "setting": "A549", "result": "inactive"}]}]}
